Assay: Toxicity liver stage against HepG2, at 10uM
Assay type: cell-based
Design: test concentration 10 uM, cell line HepG2-A16-CD81EGFP
Conditions: human, HepG2-A16-CD81EGFP cells; read-out: INHIBITION
In short: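 Uninfected HepG2-A16-CD81EGFP cells, 3 × 10^3 per well, 1536-well, plated on prespotted compound at 10 μM final, parasite-free screening media added to match infected plates; puromycin 10 μM positive, DMSO 0.5% negative; run in parallel with 48 h PbLuc assay at 37 °C, 5% CO2; viability by CellTiter-Glo luminescence, normalized to controls.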

Compared with `O=C(Nc1nc2c(s1)CN(S(=O)(=O)C1CC1)CC2)c1ccc(=O)[nH]c1`, `Cc1ccc(C)c(NC(=O)c2cc(S(=O)(=O)N3CCSCC3)c[nH]2)c1` is higher in cytotoxicity at 10 µM: -11.1% for the first, -0.185% for the second.

First: c1cncc(COCC2CNCc3nccn3C2)c1 (stereo unspecified)
Second: CCc1nc(C2CCCN2Cc2nccn2Cc2ccccc2)no1 (stereo unspecified)
The cytotoxicity at 10 µM of the first is higher: 14.2% for the first, 0.89% for the second.

Going from `CN(C)c1ccc2c(c1)CN(C(=O)c1cnccn1)C2c1cnco1` (stereo unspecified) to `Cc1nc(O)cc(CN2CCC=C(CN(C)C(=O)c3ccco3)C2)n1`, the cytotoxicity at 10 µM rises from 3.55% to 8.82%.

Going from `CC(C)OC[C@H]1CCC[C@]12CN(S(=O)(=O)C1CC1)CCO2` to `CN(C)S(=O)(=O)N1C[C@H]2CCC[C@@]2(COCc2ccccn2)C1`, the cytotoxicity at 10 µM rises from -2.51% to 0.718%.

Going from `CCC(CC)C(=O)N1CCCc2c(cnn2C)C1` to `Cc1cc(C)n(C2CCCN(C(=O)Cn3ccc(=O)n(C)c3=O)C2)n1` (stereo unspecified), the cytotoxicity at 10 µM falls from 6.55% to 0.437%.

First: CN(Cc1cscn1)Cc1cc2c(cc1Br)OCO2
Second: CN(Cc1nncn1C)C(=O)c1cc(COc2ccccc2F)[nH]n1
The cytotoxicity at 10 µM of the first is lower: -4% for the first, 2.14% for the second.

Going from `Cc1ccnc2c1NC(=O)CN2C(=O)CCC(F)(F)F` to `CC(C)(C)OC(=O)Cn1nc(C2CC2)cc(C(F)(F)F)c1=O`, the cytotoxicity at 10 µM rises from -15% to -8.96%.

First: O=C(NCc1ccc(N2CCSCC2)cc1)NCc1cc[nH]n1
Second: COc1ccc(CCNC(=O)N2CCN(C)[C@@H]3CS(=O)(=O)C[C@@H]32)cc1
The cytotoxicity at 10 µM of the first is lower: -0.645% for the first, 6.05% for the second.

Compared with `CCSc1cc(C(=O)N(Cc2cnn(C)c2)C(C)C)ccn1`, `CCSc1ccc(C(=O)NCCc2nnc(-c3ccco3)[nH]2)cn1` is higher in cytotoxicity at 10 µM: 4.64% for the first, 10.7% for the second.

Compared with `CN(CC(=O)NS(=O)(=O)c1cccs1)Cc1ccccc1`, `CCOc1ccccc1NC(=O)CN(C)Cc1ccccc1Cl` is higher in cytotoxicity at 10 µM: -9.71% for the first, -6.93% for the second.

Going from `CC(C)Cc1noc(CN(C)C2CCS(=O)(=O)C2)n1` (stereo unspecified) to `CC(C)c1nc(CNC(C(=O)N2CCOCC2)C(C)C)no1` (stereo unspecified), the cytotoxicity at 10 µM rises from 5.7% to 6.43%.

First: CSCc1cc(F)ccc1CNC(=O)N1CCC[C@@H]1CO
Second: O=C1NCCN(C(=O)CN2CCOC2=O)C1c1cccc(F)c1 (stereo unspecified)
The cytotoxicity at 10 µM of the first is lower: 4.8% for the first, 8.91% for the second.

Going from `CCNc1c(C#N)c(=O)n(C)c(=O)n1C` to `CCCc1noc(C2CC(=O)N(C(C)(C)C)C2)n1` (stereo unspecified), the cytotoxicity at 10 µM falls from 0.504% to 0.0198%.

Compared with `CC1CN(c2ncnc3ccccc23)CCO1` (stereo unspecified), `Cc1ccc2c(n1)N(CC1CC1)CCN(Cc1ccco1)C2` is lower in cytotoxicity at 10 µM: 23.6% for the first, 2.75% for the second.

Going from `Cc1cc(CN(C)S(=O)(=O)N2CCCC2c2ccc(C)o2)no1` (stereo unspecified) to `CCn1cc(CN(C)S(=O)(=O)N2CCCC2c2ccco2)cn1` (stereo unspecified), the cytotoxicity at 10 µM rises from 3.33% to 9.14%.

Compared with `COC1CCCN(C(=O)NCC(C)(C)SC)C1` (stereo unspecified), `COC(=O)N1CCCN(C(=O)NCc2ccc(Cl)s2)CC1` is lower in cytotoxicity at 10 µM: 10.5% for the first, 1.76% for the second.

Going from `Cc1cc(S(C)(=O)=O)c(C)c(S(=O)(=O)N2CCN(C)CC2)c1` to `NC(=O)[C@@H]1Cc2ccccc2CN1S(=O)(=O)N1CCCCCC1`, the cytotoxicity at 10 µM rises from 11.7% to 15.6%.

First: Cc1cccc(N2N=C(C(=O)NC(C)Cc3ccco3)CCC2=O)c1 (stereo unspecified)
Second: CC(NC(=O)Cc1ccccc1F)(C(N)=O)c1cccc(Cl)c1 (stereo unspecified)
The cytotoxicity at 10 µM of the first is lower: -9.6% for the first, 17.6% for the second.

Compared with `CCCn1nnnc1CSCc1cn2c(C)cccc2n1`, `CCn1c(C)nnc1CN(C)C1CCN(CCn2cccn2)C1` (stereo unspecified) is lower in cytotoxicity at 10 µM: 8% for the first, 1.49% for the second.

First: CCC(=O)N1CCN(C(=O)NC2CCc3ccccc3C2)CC1 (stereo unspecified)
Second: CCN1CCn2c(C)cnc2C12CCN(C(=O)c1ccc(Cl)cc1)CC2
The cytotoxicity at 10 µM of the first is lower: -15.9% for the first, 1.22% for the second.

Compared with `Cc1nnnn1-c1ccc(CC(=O)N2CCOCC(O)C2)cc1` (stereo unspecified), `CCc1oc(C(=O)NCCc2cc(O)nc(C)n2)cc1CN1CCCC1` is higher in cytotoxicity at 10 µM: -7.46% for the first, 13.1% for the second.

Going from `CCn1c(C2CCNCC2)nn(CCn2cncn2)c1=O` to `O=S(=O)(CC1CC1)c1ncc(CN2CCOCC2)n1CC1CCCO1` (stereo unspecified), the cytotoxicity at 10 µM rises from -6.26% to -3.06%.

First: Cc1c(C(C)NC2CCCC2)cnn1-c1ccc(F)cc1F (stereo unspecified)
Second: COc1cccc(CN2CCC3(CCN(c4ncc(C)cn4)CC3)C2)c1
The cytotoxicity at 10 µM of the first is higher: 4.91% for the first, -6.5% for the second.

Source: ChEMBL document CHEMBL4513216, “Probing the Open Global Health Chemical Diversity Library for Multistage-Active Starting Points for Next-Generation Antimalarials” (ACS Infect Dis, 2020)
